Source: PubChem BioAssay AID624299 (Broad Institute, 2012)
Where “and” joins values, the source holds several entries; their conditions need not be identical. Equal entries are not always repeated. Calls of active or inactive are those of the source.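 The calls were made as follows: active = compounds lowering the cell viability light signal with a fitted AC50 at most twice the top dose tested; inconclusive = flat fit with 30 to 70% inhibition, or poor fit; inactive = the rest.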

system: not listed separately; test: MALME3 melanoma cell viability reduction, dose response, orthogonal assay for MITF inhibitor project, CellTiter-Glo luminescence, dry powder samples, set 2 (AID 624299); conditions: MALME3 melanoma viability, CellTiter-Glo ATP luminescence, 24 h; at 35 µM (top of the series)
Method in brief: (§1)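 Test system: MALME3 melanoma cells, an MITF-dependent line / Signal: CellTiter-Glo luminescence measuring cellular ATP / Buffer or medium: phenol-red-free IMDM with 10% FBS / Schedule: 37 °C compound incubation, 5 min RT before reading / Compound: multi-dose pinned compounds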

SMILES | activity change, negative = inhibition
O=C(NC1=C(c2ccc(OC(F)(F)F)cc2)C(=O)c2ccccc2C1=O)c1ccc(Br)cc1 | 2.43% (inactive)
C=CCNC1=C(NCC=C)C(=O)c2ccccc2C1=O | 2.12% (inactive)
O=C1C(NS(=O)(=O)c2ccc(Br)cc2)=C(N2CCN(c3ccccc3)CC2)C(=O)c2ccccc21 | -51.2% (inactive)
O=C(NC1=C(N2CCN(c3ccccc3)CC2)C(=O)c2ccccc2C1=O)c1ccccc1 | -8.35% (inactive)
COc1ccc(C2=C(NC(=O)c3ccc4ccccc4c3)C(=O)c3ccccc3C2=O)cc1 | -7.26% (inactive)
COc1ccc(C2=C(NC(=O)c3ccc(OC)cc3-c3cccc(OC)c3)C(=O)c3ccccc3C2=O)cc1 | -8.34% (inactive)
O=C(NC1=C(c2ccc(Oc3ccccc3)cc2)C(=O)c2ccccc2C1=O)c1ccccc1 | -15.3% (inactive)

system: MALME3 melanoma viability, CellTiter-Glo ATP luminescence, 24 h; test: as above; conditions: not given
Method in brief: as §1

SMILES | AC50
CC(=O)NC1=C(c2ccc3c(c2)oc2ccccc23)C(=O)c2ccccc2C1=O | 22 µM
CC(=O)N(C)C1=C(N2CCN(C)CC2)C(=O)c2ccccc2C1=O | 1.96 µM
COc1ccc(C2=C(N)C(=O)c3ccccc3C2=O)cc1 | > 70 µM (inactive)
CC(=O)NC1=C(c2ccc(Cl)cc2)C(=O)c2ccccc2C1=O | 13.9 µM
O=C(NC1=C(N2CCOCC2)C(=O)c2ccccc2C1=O)c1ccc(Br)cc1 | 16.1 µM
O=C(NC1=C(N2CCSCC2)C(=O)c2ccccc2C1=O)c1ccccc1 | 18.8 µM
CCN1CCN(C2=C(N(C)C(C)=O)C(=O)c3ccccc3C2=O)CC1 | 2.5 µM
CCN1CCN(C2=C(Nc3ccccc3)C(=O)c3ccccc3C2=O)CC1 | 12.4 µM
NC1=CC(=O)c2ccccc2C1=O | 7.89 µM
CN1CCN(C2=C(NC(=O)c3ccc(Br)cc3)C(=O)c3ccccc3C2=O)CC1 | 1.93 µM
Cc1ccc(C(=O)NC2=C(c3ccccc3)C(=O)c3ccccc3C2=O)o1 | 23.7 µM
O=C(NC1=C(c2ccccc2)C(=O)c2ccccc2C1=O)c1ccc(Br)cc1 | > 70 µM (inactive)
CN1CCN(C2=C(NC(=O)c3ccccc3)C(=O)c3ccccc3C2=O)CC1 | 5.16 µM
CN1CCN(C2=C(Nc3ccccc3)C(=O)c3ccccc3C2=O)CC1 | 16.4 µM
C=CCNC1=C(N2CCN(C)CC2)C(=O)c2ccccc2C1=O | 19.1 µM
CC1CCN(CC(CS(=O)(=O)c2ccc([N+](=O)[O-])cc2)N2CCC(C)CC2)CC1 (configuration not stated) | 23 µM
O=C(NC1=C(N2CCOCC2)C(=O)c2ccccc2C1=O)c1ccccc1 | 24.4 µM
C=CCNC1=C(NCCCN(CC)CC)C(=O)c2ccccc2C1=O | 16.2 µM
Cc1nc2ccccc2n1/N=C/c1ccc([N+](=O)[O-])s1 | 11.3 µM
CC(=O)NC1=C(c2cccc(Cl)c2)C(=O)c2ccccc2C1=O | 13.1 µM
CCN(CC)CCCNC1=C(N(C)C(C)=O)C(=O)c2ccccc2C1=O | 3.12 µM
COc1ccc(C2=C(NC(=O)c3ccc(Cl)cc3)C(=O)c3ccccc3C2=O)cc1 | 32 µM
CCN1CCN(C2=C(NC(=O)c3ccc(Br)cc3)C(=O)c3ccccc3C2=O)CC1 | 1.79 µM
CCN1c2ccccc2NC2N=C(OC)C(c3ccccc3)C21 (configuration not stated) | 6.63 µM
O=C(NC1=C(N2CCCCC2)C(=O)c2ccccc2C1=O)c1ccccc1 | > 70 µM (inactive)
O=C1C(NS(=O)(=O)c2cccs2)=C(N2CCOCC2)C(=O)c2ccccc21 | 21.7 µM
COc1ccc(C(=O)NC2=C(c3ccccc3)C(=O)c3ccccc3C2=O)cc1 | 28.3 µM

SMILES | AC50
O=C1C(NS(=O)(=O)c2ccc(Br)cc2)=C(N2CCOCC2)C(=O)c2ccccc21 | 23.4 µM
C=CCNC1=C(N2CCOCC2)C(=O)c2ccccc2C1=O | 5.76 µM
O=C1C(NS(=O)(=O)c2ccc(Br)s2)=C(N2CCOCC2)C(=O)c2ccccc21 | 25.7 µM
C=CCNC1=C(Cl)C(=O)c2ccccc2C1=O | 9.65 µM and 12.4 µM
C=CCNC1=C(N2CCCCC2)C(=O)c2ccccc2C1=O | 1.61 µM
C=C1C(=O)OC2C1CC/C(C)=C\CCC1(C)OC21 (configuration not stated) | 22.9 µM
C[C@@H](NC1=C(Nc2ccccc2)C(=O)c2ccccc2C1=O)c1ccccc1 | > 70 µM (inactive)
CCN1CCN(C2=C(NS(=O)(=O)c3ccc(Br)s3)C(=O)c3ccccc3C2=O)CC1 | 17.2 µM
COc1cccc(C2=C(NC(=O)c3ccccc3)C(=O)c3ccccc3C2=O)c1 | 20.4 µM
O=C1C(NS(=O)(=O)c2ccc(Br)cc2)=C(c2ccc(OC(F)(F)F)cc2)C(=O)c2ccccc21 | > 70 µM (inactive)
C=CCNC1=C(N(C)C(C)=O)C(=O)c2ccccc2C1=O | 0.7 µM
O=C(NC1=C(Cl)C(=O)c2ccccc2C1=O)c1ccccc1 | 5.7 µM
CN1CCN(C2=C(NS(=O)(=O)c3ccccc3)C(=O)c3ccccc3C2=O)CC1 | 7.3 µM
NC1=C(NC(=O)c2ccccc2)C(=O)c2ccccc2C1=O | 16.1 µM
C=CCNC1=C(NCCN(CC)CC)C(=O)c2ccccc2C1=O | 8.96 µM
CC(=O)NC1=C(c2ccccc2)C(=O)c2ccccc2C1=O | 18.6 µM
COc1ccc(C(=O)NC2=C(c3ccc(OC)cc3)C(=O)c3ccccc3C2=O)cc1 | 23.1 µM
COc1ccc(C2=C(NC(=O)c3ccccc3OC)C(=O)c3ccccc3C2=O)cc1 | > 70 µM (inactive)
O=C1C(NS(=O)(=O)c2ccc(Br)cc2)=C(N2CCCCC2)C(=O)c2ccccc21 | 31.5 µM
COc1ccc(S(=O)(=O)N(C(C)=O)c2ccc(OC(C)=O)c3ccccc23)cc1[N+](=O)[O-] | 19.6 µM
O=C1C(NCCCN2CCOCC2)=C(Nc2ccccc2)C(=O)c2ccccc21 | > 70 µM (inactive)
CN1CCN(C2=C(NS(=O)(=O)c3ccc(Br)s3)C(=O)c3ccccc3C2=O)CC1 | 12.5 µM
COc1ccc(C2=C(NC(=O)c3cccc(OC)c3)C(=O)c3ccccc3C2=O)cc1 | 26.8 µM
CCN1CCN(C2=C(NC(=O)c3ccccc3)C(=O)c3ccccc3C2=O)CC1 | 3.93 µM
O=C1C(Nc2ccccc2)=C(N2CCOCC2)C(=O)c2ccccc21 | 15.6 µM and 24.9 µM
O=C(NC1=C(c2ccccc2)C(=O)c2ccccc2C1=O)c1ccccc1 | 32.2 µM
O=C1C(Nc2ccccc2)=C(N2CCSCC2)C(=O)c2ccccc21 | > 70 µM (inactive)

SMILES | AC50
C=CCNC1=C(N2CCSCC2)C(=O)c2ccccc2C1=O | 5.96 µM
C=CCNC1=C(N2CCN(CC)CC2)C(=O)c2ccccc2C1=O | 17.9 µM
CCN1CCN(C2=C(NS(=O)(=O)c3ccc(Br)cc3)C(=O)c3ccccc3C2=O)CC1 | 20 µM
O=C1C(NS(=O)(=O)c2ccccc2)=C(N2CCOCC2)C(=O)c2ccccc21 | 26.9 µM
CC(=O)N(C)C1=C(N2CCOCC2)C(=O)c2ccccc2C1=O | 7.36 µM
CCN1CCN(C2=C(NS(=O)(=O)c3cccs3)C(=O)c3ccccc3C2=O)CC1 | 14.9 µM
C=CCNC1=C(Nc2ccccc2)C(=O)c2ccccc2C1=O | > 70 µM (inactive)
O=C(CNc1cccc2ccccc12)N/N=C/c1ccc([N+](=O)[O-])o1 | 22.8 µM
NC1=C(c2ccc(OC(F)(F)F)cc2)C(=O)c2ccccc2C1=O | > 70 µM (inactive)
COc1ccc(C2=C(NC(C)=O)C(=O)c3ccccc3C2=O)cc1 | 12 µM
COc1ccc(C2=C(NC(=O)c3ccccc3Cl)C(=O)c3ccccc3C2=O)cc1 | 21.3 µM
COc1cccc(-c2cc(C(=O)NC3=C(Cl)C(=O)c4ccccc4C3=O)ccc2OC)c1 | 16.3 µM
O=C1C(Nc2ccccc2)=C(N2CCN(c3ccccc3)CC2)C(=O)c2ccccc21 | > 70 µM (inactive)
O=C1C(Nc2ccccc2)=C(N2CCCCC2)C(=O)c2ccccc21 | 5.84 µM
CC(=O)N(C)C1=C(N2CCCCC2)C(=O)c2ccccc2C1=O | 4.94 µM
CN1CCN(C2=C(NS(=O)(=O)c3cccs3)C(=O)c3ccccc3C2=O)CC1 | 11.7 µM
C=CCNC1=C(NC(=O)c2ccccc2)C(=O)c2ccccc2C1=O | > 70 µM (inactive)
O=C1C(NS(=O)(=O)c2ccc(Br)s2)=C(N2CCSCC2)C(=O)c2ccccc21 | 30.2 µM
O=C(NC1=C(N2CCSCC2)C(=O)c2ccccc2C1=O)c1ccc(Br)cc1 | 20.8 µM
O=C(NC1=C(c2ccc(OC(F)(F)F)cc2)C(=O)c2ccccc2C1=O)c1ccccc1F | > 70 µM (inactive)
COc1ccc(C(=O)NC2=C(c3ccc(OC(F)(F)F)cc3)C(=O)c3ccccc3C2=O)cc1 | > 70 µM (inactive)
CN1CCN(C2=C(NS(=O)(=O)c3ccc(Br)cc3)C(=O)c3ccccc3C2=O)CC1 | > 70 µM (inactive)
O=C1C=C(Nc2ccccc2)C(=O)c2ccccc21 | 2.18 µM
CCN(CC)CCCNC1=C(Nc2ccccc2)C(=O)c2ccccc2C1=O | 25.5 µM
O=C(NC1=C(c2ccccc2)C(=O)c2ccccc2C1=O)c1ccco1 | 23.5 µM
COC1=C(NS(=O)(=O)c2ccccc2)C(=O)c2ccccc2C1=O | 13.4 µM
